From ChEMBL document CHEMBL5370586 (J Nat Prod, 2023)
Activity calls are given as the source filed them. The rule behind the calls is not given here.

Experiments:
[1] = test system: DU-145; assay: Induction of cell death in human DU-145 cells assessed as reduction in cell nucleus circularity at 1 to 10 uM measured after 72 hrs by Hoechst 33342 staining based high content imaging fluorescence microscopic analysis; format: functional; conditions: dose 1-10 µM
Outline: (§1)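 DU145 or PC-3 cells seeded at 2 × 10^3 per well and given CBD at 1, 5 or 10 μM with serum for 72 h; staurosporine as positive control. Stained 30 min with Hoechst 33342 (1:5000), YO-PRO-1 (1:1000) and PI (1:1000). High-content imaging with a 63× water objective. Hoechst gave confluency, nucleus area and circularity; YO-PRO/PI gave healthy, early and late apoptotic fractions.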

[2] = test system: PC-3; assay: Induction of cell death in human PC-3 cells assessed as reduction in cell nucleus circularity at 1 to 10 uM measured after 72 hrs by Hoechst 33342 staining based high content imaging fluorescence microscopic analysis; format: functional; conditions: dose 1-10 µM; outline: as §1
[3] = test system: PC-3; assay: Induction of apoptosis in human PC-3 cells assessed as reduction in fraction of healthy cells at 1 to 10 uM incubated for 72 hrs by YO-PRO and propidium iodide staining based high content imaging fluorescence microscopic analysis; format: functional, cell-based; conditions: dose 1-10 µM; outline: as §1
[4] = test system: PC-3; assay: Induction of cell cycle arrest in human PC-3 cells assessed as arrest in G2/M phase by measuring reduction in CDK7 protein expression at IC50 concentration incubated for 48 hrs by Western blotting analysis; format: functional, cell-based
Outline: (§2)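 DU145 or PC-3 cells seeded at 5 × 10^4 per well and given CBD for 48 h. Lysed in ice-cold RIPA with protease/phosphatase inhibitor; 40 μg protein per lane, SDS-PAGE, PVDF transfer, milk block. Primary antibodies overnight at 4 °C, then HRP secondary 1 h at room temperature, chemiluminescence. Densitometry normalised to loading control, then to vehicle; at least three experiments.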

[5] = test system: PC-3; assay: Induction of cell cycle arrest in human PC-3 cells assessed as arrest in G2/M phase by measuring reduction in CDK1 protein expression at IC50 concentration incubated for 48 hrs by Western blotting analysis; format: functional, cell-based; outline: as §2
[6] = test system: PC-3; assay: Induction of cell cycle arrest in human PC-3 cells assessed as arrest in G1/S phase by measuring reduction in cyclin D3 protein expression at IC50 concentration incubated for 48 hrs by Western blotting analysis relative to control; format: functional, cell-based; outline: as §2
[7] = test system: PWR-1E; assay: Induction of apoptosis in human PWR-1E cells assessed as early apoptotic cells at 1 to 10 uM incubated for 72 hrs […] and propidium iodide staining based high content imaging fluorescence microscopic analysis; format: toxicity, cell-based; conditions: dose 1-10 µM
Outline: (§3)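 PWR-1E cells seeded at 2 × 10^3 per well and given CBD at 1, 2 or 10 μM without serum for 72 h. Stained with Hoechst 33342, YO-PRO-1 and PI, then imaged by high-content microscopy. Scored for confluency and for healthy, early and late apoptotic fractions; at least three independent experiments.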

[8] = test system: LNCaP; assay: Antiproliferative activity against human LNCaP cells assessed as reduction in cell viability incubated for 72 hrs in serum deprivation condition by MTT assay; format: functional, cell-based
Outline: (§4)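 Cells seeded at 1 × 10^3 (DU145, PC-3), 6 × 10^3 (LNCaP), 2 × 10^3 (PWR-1E) or 4.5 × 10^3 (RWPE-1) per well and left to adhere 24 h. CBD (0–100 μM) then given for 72 h in serum-free medium. MTT added for 3 h at 37 °C, formazan dissolved in DMSO, absorbance read at 570 nm. Viability is % of vehicle; IC50 by nonlinear regression; at least three independent experiments.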

[9] = test system: PC-3; assay: Antiproliferative activity against human PC-3 cells assessed as reduction in cell viability incubated for 72 hrs in presence of SR141716 by MTT assay; format: functional, cell-based
Outline: (§5)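 DU145 or PC-3 cells pretreated 1 h with SR141716 (CB1 antagonist), SR144528 (CB2 antagonist), capsazepine (TRPV1 antagonist) or LPI (GPR55 agonist), then given CBD for 72 h. MTT read-out as % of vehicle. Compared with CBD alone by t-test; at least three independent experiments.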

[10] = test system: DU-145; assay: Induction of cell cycle arrest in human DU-145 cells assessed as arrest in G1/S phase by measuring reduction in cyclin D3 protein expression at IC50 concentration incubated for 48 hrs by Western blotting analysis relative to control; format: functional; parameters: scale not given: the % may be the effect or the level left; outline: as §2
[11] = test system: DU-145; assay: Induction of cell cycle arrest in human DU-145 cells assessed as arrest in G2/M phase by measuring reduction in CDK7 protein expression at IC50 concentration incubated for 48 hrs by Western blotting analysis; format: functional, cell-based; outline: as §2
[12] = test system: PC-3; assay: Induction of cell cycle arrest in human PC-3 cells assessed as arrest in G1/S phase by measuring reduction in CDK2 protein expression at IC50 concentration incubated for 48 hrs by Western blotting analysis; format: functional, cell-based; outline: as §2
[13] = test system: PWR-1E; assay: Cytotoxicity against human PWR-1E cells assessed as reduction in cell confluency at 1 to 10 uM incubated for 72 hrs by Hoechst 33342 staining based high-content fluorescence microscopy; format: toxicity; conditions: dose 1-10 µM; outline: as §3
[14] = target: T1, Serine/threonine-protein kinase AKT (Homo sapiens) (UniProt P31751+Q9Y243+P31749); assay: Inhibition of AKT phosphorylation in human DU-145 cells at IC50 concentration incubated for 48 hrs by Western blot analysis relative to control; format: cell-based
T1 sequence (P31749 whole entry, looked up): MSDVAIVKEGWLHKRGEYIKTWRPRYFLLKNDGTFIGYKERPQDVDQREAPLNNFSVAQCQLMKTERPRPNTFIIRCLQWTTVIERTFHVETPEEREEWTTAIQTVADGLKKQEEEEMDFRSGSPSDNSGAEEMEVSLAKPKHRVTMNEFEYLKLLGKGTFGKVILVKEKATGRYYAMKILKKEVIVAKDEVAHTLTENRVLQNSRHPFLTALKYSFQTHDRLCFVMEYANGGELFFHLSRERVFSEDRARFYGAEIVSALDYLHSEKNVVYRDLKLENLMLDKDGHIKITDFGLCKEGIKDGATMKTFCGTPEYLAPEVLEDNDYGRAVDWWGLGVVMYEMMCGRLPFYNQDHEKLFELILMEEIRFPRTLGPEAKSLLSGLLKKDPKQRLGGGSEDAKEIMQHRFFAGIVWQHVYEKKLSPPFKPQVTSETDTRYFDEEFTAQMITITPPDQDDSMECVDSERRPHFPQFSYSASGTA
T1 sequence (P31751 whole entry, looked up): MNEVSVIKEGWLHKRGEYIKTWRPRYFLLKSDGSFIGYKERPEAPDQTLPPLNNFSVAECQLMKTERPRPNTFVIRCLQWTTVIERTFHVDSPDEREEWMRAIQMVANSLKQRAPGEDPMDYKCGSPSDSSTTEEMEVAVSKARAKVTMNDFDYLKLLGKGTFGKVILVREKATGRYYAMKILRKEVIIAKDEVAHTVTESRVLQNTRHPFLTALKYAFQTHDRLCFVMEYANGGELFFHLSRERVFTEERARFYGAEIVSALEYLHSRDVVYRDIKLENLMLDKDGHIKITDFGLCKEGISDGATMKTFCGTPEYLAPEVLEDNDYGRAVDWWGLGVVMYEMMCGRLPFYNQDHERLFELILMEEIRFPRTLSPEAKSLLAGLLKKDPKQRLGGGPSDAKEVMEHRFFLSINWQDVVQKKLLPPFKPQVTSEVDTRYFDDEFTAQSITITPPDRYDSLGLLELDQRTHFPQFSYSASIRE
T1 sequence (Q9Y243 whole entry, looked up): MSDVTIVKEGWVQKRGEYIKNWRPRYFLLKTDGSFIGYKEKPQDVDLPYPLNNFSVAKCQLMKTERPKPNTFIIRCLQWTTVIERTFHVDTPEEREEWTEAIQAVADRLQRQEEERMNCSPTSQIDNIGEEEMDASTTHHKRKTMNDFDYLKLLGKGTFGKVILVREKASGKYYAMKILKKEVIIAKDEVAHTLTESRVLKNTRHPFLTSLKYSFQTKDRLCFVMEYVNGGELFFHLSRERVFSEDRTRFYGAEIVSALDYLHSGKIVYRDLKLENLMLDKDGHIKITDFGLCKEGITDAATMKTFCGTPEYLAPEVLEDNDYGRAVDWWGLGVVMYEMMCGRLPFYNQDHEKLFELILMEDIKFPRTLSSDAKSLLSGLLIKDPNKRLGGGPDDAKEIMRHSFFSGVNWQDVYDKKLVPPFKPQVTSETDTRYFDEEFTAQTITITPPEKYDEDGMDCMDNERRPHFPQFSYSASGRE
Outline: (§6)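 Cells seeded at 5 × 10^4 per well and treated 48 h with an IC50 dose of CBD in DU145 or PC-3. Lysed in ice-cold RIPA with protease/phosphatase inhibitor. 40 μg protein per lane on SDS-PAGE, then PVDF. Probed overnight at 4 °C for phospho-AKT and total AKT, HRP detection. Densitometry normalised to loading control, then to vehicle. Mean ± SD, ≥3 experiments, t-test.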

[15] = test system: PC-3; assay: Antiproliferative activity against human PC-3 cells assessed as reduction in cell viability incubated for 72 hrs in presence of LPI by MTT assay; format: functional, cell-based; outline: as §5
[16] = test system: DU-145; assay: Antiproliferative activity against human DU-145 cells assessed as reduction in cell viability incubated for 72 hrs in presence of LPI by MTT assay; format: functional, cell-based; outline: as §5
[17] = test system: PC-3; assay: Antiproliferative activity against human PC-3 cells assessed as reduction in cell count at IC50 concentration incubated for 48 hrs by flow cytometry analysis; format: functional, cell-based
Outline: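 Six-well seeding at 4 × 10^4 (DU145) or 3 × 10^4 (PC-3) cells per well; CBD for 48 h. Supernatant and trypsinised adherent cells pooled and resuspended in ice-cold PBS. Cells counted by flow cytometry with forward/side scatter gating; at least three independent experiments.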

[18] = test system: DU-145; assay: Antiproliferative activity against human DU-145 cells assessed as reduction in cell viability incubated for 72 hrs in serum deprivation condition by MTT assay; format: functional, cell-based; conditions: DU-145, 72 h; outline: as §4
[19] = test system: DU-145; assay: Antiproliferative activity against human DU-145 cells assessed as reduction in cell viability incubated for 72 hrs in presence of SR141716 by MTT assay; format: functional, cell-based; outline: as §5
[20] = test system: DU-145; assay: Induction of cell cycle arrest in human DU-145 cells assessed as arrest in G1/S phase by measuring reduction in CDK4 protein expression at IC50 concentration incubated for 48 hrs by Western blotting analysis; format: functional, cell-based; outline: as §2
[21] = target: T1, Serine/threonine-protein kinase AKT (Homo sapiens); assay: Inhibition of AKT phosphorylation in human PC-3 cells at IC50 concentration incubated for 48 hrs by Western blot analysis; format: cell-based; outline: as §6
[22] = test system: DU-145; assay: Induction of apoptosis in human DU-145 cells at IC50 concentration incubated for 48 hrs by YO-PRO and PI staining based flow cytometry analysis; format: functional, cell-based
Outline: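 After 48 h CBD, DU145 (4 × 10^4 per well) or PC-3 (3 × 10^4 per well) supernatant and trypsinised cells pooled. Stained in ice-cold PBS with YO-PRO (1:1000) and propidium iodide (1:1000). Flow cytometry gated live, early apoptotic and late apoptotic cells and DNA fragmentation.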

[23] = test system: PC-3; assay: Induction of apoptosis in human PC-3 cells assessed as late apoptotic cells at 1 to 10 uM incubated for 72 hrs by YO-PRO and propidium iodide staining based high content imaging fluorescence microscopic analysis; format: functional, cell-based; conditions: dose 1-10 µM; outline: as §1
[24] = test system: PC-3; assay: Antiproliferative activity against human PC-3 cells assessed as reduction in cell confluency at 10 uM measured after 72 hrs by Hoechst 33342 staining based high content imaging fluorescence microscopic analysis; format: functional; outline: as §1
[25] = test system: PC-3; assay: Antiproliferative activity against human PC3 cells assessed as reduction in cell viability incubated for 72 hrs in serum deprivation condition by MTT assay; format: functional, cell-based; conditions: PC-3, 72 h; outline: as §4
[26] = test system: DU-145; assay: Induction of cell cycle arrest in human DU-145 cells assessed as arrest in G1/S phase by measuring reduction in CDK2 protein expression at IC50 concentration incubated for 48 hrs by Western blotting analysis; format: functional, cell-based; outline: as §2
[27] = test system: PC-3; assay: Anti-invasive activity against human PC-3 cells assessed as reduction in MMP-1 protein secretion incubated for 48 hrs by ELISA analysis; format: functional, cell-based
[28] = test system: DU-145; assay: Antiproliferative activity against human DU-145 cells assessed as reduction in cell confluency at 5 to 10 uM measured after 72 hrs by Hoechst 33342 staining based high content imaging fluorescence microscopic analysis; format: functional; conditions: dose 5-10 µM; outline: as §1

With `C=C(C)[C@@H]1CCC(C)=C[C@H]1c1c(O)cc(CCCCC)cc1O` [CANNABIDIOL] the Activity [1] was “inactive”, the Activity [2] was “inactive” and the Activity [3] was “inactive”. The Activity [4] was “inactive”, the Activity [5] was “Active” and the Activity [6] was “Active”. The Activity [7] was “Toxic”, the IC50 [8] was 2600 nM and the Activity [9] was “Active”. The Activity [10] was roughly 20%, the Activity [11] was “inactive” and the Activity [12] was “Active”. The Activity [13] was “Toxic”, the inhibition [14] was 40% and the Activity [15] was “Active”. The Activity [16] was “Active”, the Activity [17] was “Active” and the IC50 [18] was 1500 nM. For the same compound, the Activity [19] was “Active”, the Activity [20] was “Active” and the inhibition [21] was “inactive”. For the same compound, the Activity [22] was “inactive”, the Activity [23] was “inactive” and the Activity [24] was “Active”. For the same compound, the IC50 [25] was 2900 nM, the Activity [26] was “Active” and the Activity [27] was “inactive”. The Activity [28] was “Active”.
